Measured values: PMC4682886 (ChemMedChem, 2015)
In brackets after ≈: the same amount, converted by molar mass. Like-named read-outs stand apart in the source and are kept apart here.

Assays:
[1] = test system: partially resistant clinical isolate of C. albicans CaCi-8; conditions: cited from earlier work; for active concentration: against CaCi-8 with fluconazole, none active below this, ref [48]–[50]
[2] = in the presence of fluconazole; lowest value; ref [45]; cited from earlier work
NIH 3T3 cells = test: Cytotoxicity against NIH 3T3 cells; assay type: cell-based; conditions: concentrations up to 1.5 mM
Summary of the method: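 Test compound applied to NIH 3T3 cells at concentrations up to 1.5 mM. Values are arithmetic means ± SD of three independent experiments.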

[3] = test system: resistant clinical isolates of C. albicans; assay type: cell-based; conditions: for Growth (OD600) +Cpd 31 +Fluc: compound 31 3 μM + fluconazole 64 μg/mL; for Growth (OD600) +Cpd 31 +Fluc / Growth (OD600) +Fluc: 16 h in SC at 30°C; for Growth (OD600) +Fluc: fluconazole 64 μg/mL alone
[4] = test system: C. albicans susceptible strain HLY4123; test: Dose-response curves of test compounds against C. albicans with fluconazole; assay type: cell-based; conditions: strain HLY4123, in the presence of fluconazole (0.25 μg/mL); mean ± SD of three independent experiments
[5] = test system: C. albicans strain HLY4123 and fluconazole-resistant clinical isolates 26 and 45; test: microbe, parasite or virus in culture; assay type: cell-based; conditions: for MICcpd (MIC90): compound 31 alone; for FICI: compound 31 and fluconazole; for MICcpd(+Flc) (MIC90): compound 31 in combination with fluconazole; for MIC90: Candida albicans
[6] = test system: resistant clinical isolates of C. albicans; design: unit not given beside the values; conditions: ref [69], cited from earlier work
[7] = molecular target: C. albicans sterol α-demethylase (a.k.a. Erg11 or CYP51); conditions: ref [71],[72]; cited from earlier work

In the case of `COC(=O)Cn1nc(-c2cccc(OC)c2)c2ccccc21` [ML212], the active concentration [1] is given as ≥ 0.7 µM.
For `CN[C@H]1CC[C@@H](c2ccc(Cl)c(Cl)c2)c2ccccc21` [sertraline], the MIC [2] is given as ≥ 0.5 µg/mL.
In the case of `Cc1c(Cl)ccc2c1NC(=O)[C@@]21[C@H]2C(=O)N(c3ccccc3)C(=O)[C@H]2[C@H]2CN(C(=O)OCc3ccccc3)CCN21` (racemic) [Compound 31, (±)-benzyl (3R,3a′R,3b′S,9a′S)-6-chloro-7-methyl-1′,2,3′-trioxo-2′-phenyl-2′,3′,3a′,3b′,4′,6′,7′,9a′-octahydrospiro[indoline-3,9′-pyrrolo[3′,4′:3,4]pyrrolo[1,2-a]pyrazine]-5′(1′H)-carboxylate], the cytotoxicity (NIH 3T3 cells; listed as Synazo-1) is reported as “low toxicity”, the EC50 ([3]; enhancing the effect of fluconazole against some resistant strains, lowest value) is reported as ≥ 2 nM and the “Growth (OD600) +Cpd 31 +Fluc” value ([3]; isolate 17) is reported as 0.76 OD600. The “Growth (OD600) +Cpd 31 +Fluc” value ([3]; isolate 23) was 0.60 OD600, the “Growth (OD600) +Cpd 31 +Fluc” value ([3]; isolate 26) was 0.83 OD600 and the “Growth (OD600) +Cpd 31 +Fluc” value ([3]; isolate 33) was 0.88 OD600. For the same compound, the “Growth (OD600) +Cpd 31 +Fluc” value ([3]; isolate 36) was 1.07 OD600, the “Growth (OD600) +Cpd 31 +Fluc” value ([3]; isolate 45) was 1.03 OD600 and the EC50 ([3]; read-out: Potency +Cpd 31 EC50, isolate 45, fluconazole 64 μg/mL, mean ± SD of three experiments) was 16 ± 0.002 nM. The EC50 [4] was 0.3 ± 0.01 nM, the “MICcpd (MIC90)” value ([5]; isolate 26) was >30 µM and the FICI ([5]; isolate 26) was 0.14. For the same compound, the “MICcpd(+Flc) (MIC90)” value ([5]; isolate 26) was 0.3 µM, the “MICcpd (MIC90)” value ([5]; isolate 45) was >30 µM and the FICI ([5]; isolate 45) was 0.13. The “MICcpd(+Flc) (MIC90)” value ([5]; isolate 45) was 0.03 µM, the “MICcpd (MIC90)” value ([5]; strain HLY4123) was >300 µM and the FICI ([5]; strain HLY4123) was 0.25. For the same compound, the “MICcpd(+Flc) (MIC90)” value ([5]; strain HLY4123) was 0.03 µM, the FIC index ([5]; with fluconazole, in all of the strains tested (susceptible and resistant)) was “below 0.5” and the “toxicity of compound alone against the strains” value ([5]; without fluconazole, at the solubility limit) was “did not have measurable toxicity”.
In the case of `O=C(Cn1c2ccccc2c2nc3n(c(=O)c21)CCS3)N1CCCC1` [ML229], the active concentration [1] is given as ≥ 0.7 µM.
In the case of `Cc1c(Cl)ccc2c1NC(=O)[C@]21N[C@@H](Cc2ccccc2)[C@H]2C(=O)N(c3ccc(F)cc3)C(=O)[C@H]21` [CID 6584729, (1S,3R,3aR,6aS)-1-benzyl-6′-chloro-5-(4-fluorophenyl)-7′-methylspiro[1,2,3a,6a-tetrahydropyrrolo[3,4-c]pyrrole-3,3′-1H-indole]-2′,4,6-trione], the EC50 ([1]; enhancing the effect of fluconazole against CaCi-8, ref [68]) is listed as 120 nM.
In the case of `OC(Cn1cncn1)(Cn1cncn1)c1ccc(F)cc1F` [Fluconazole, fluconazole, reference compound], the MICFlc ([6]; isolate 17) is given as 32, the MICFlc ([6]; isolate 23) is given as 32 and the MICFlc ([6]; isolate 26) is given as 32. The MICFlc ([6]; isolate 33) was 64, the MICFlc ([6]; isolate 36) was 64 and the MICFlc ([6]; isolate 45) was 128. The “Growth (OD600) +Fluc” value ([3]; isolate 17) was 3.96 OD600, the “Growth (OD600) +Fluc” value ([3]; isolate 23) was 6.77 OD600 and the “Growth (OD600) +Fluc” value ([3]; isolate 26) was 6.44 OD600. The “Growth (OD600) +Fluc” value ([3]; isolate 33) was 7.38 OD600, the “Growth (OD600) +Fluc” value ([3]; isolate 36) was 5.08 OD600 and the “Growth (OD600) +Fluc” value ([3]; isolate 45) was 9.17 OD600. The Ki [7] was 30 nM, the MIC90 ([5]; read-out: MIC90 for fluconazole, susceptible strain, synazo-1 present at 300 nM) was 0.125 µM (≈ 0.0383 µg/mL) and the MIC90 ([5]; read-out: MICFlc (MIC90), isolate 26, fluconazole alone) was 836 µM (≈ 256 µg/mL). It also gave an MIC90 ([5]; read-out: MICFlc (MIC90), isolate 45, fluconazole alone) of 836 µM (≈ 256 µg/mL) and an MIC90 ([5]; read-out: MICFlc (MIC90), strain HLY4123, fluconazole alone) of 0.5 µM (≈ 0.153 µg/mL).
In the case of `O=C(c1ccc(Cl)cc1)N1CCN(c2ccnc3cc(Cl)ccc23)CC1` [ML189], the active concentration [1] is listed as ≥ 0.7 µM.
In the case of `Cc1c(Cl)ccc2c1NC(=O)[C@]21N[C@H](Cc2ccccc2)[C@@H]2C(=O)N(c3ccc(F)cc3)C(=O)[C@@H]21` (racemic) [Compound 1, (±)-(3R,3′R,3a′R,6a′S)-3′-benzyl-6-chloro-5′-(4-fluorophenyl)-7-methyl-2′,3′,3a′,6a′-tetrahydro-4′H-spiro[indoline-3,1′-pyrrolo[3,4-c]pyrrole]-2,4′,6′(5′H)-trione], the cytotoxicity (NIH 3T3 cells) is reported as “only weak cytotoxicity” and the EC50 [4] is reported as 11 ± 4 nM.
For `Cc1c(Cl)ccc2c1N(Cc1ccccc1)C(=O)[C@@]21[C@H]2C(=O)N(c3ccccc3)C(=O)[C@H]2[C@H]2CN(C(=O)OC(C)(C)C)CCN21` (racemic) [Compound 17, (±)-tert-butyl (3R,3a′R,3b′S,9a′S)-1-benzyl-6-chloro-7-methyl-1′,2,3′-trioxo-2′-phenyl-2′,3′,3a′,3b′,4′,6′,7′,9a′-octahydrospiro [indoline-3,9′-pyrrolo[3′,4′:3,4]pyrrolo[1,2-a]pyrazine]-5′(1′H)-carboxy late], the EC50 [4] was > 100000 nM.
With `O=C1[C@H]2[C@@H](Cc3c[nH]c4ccccc34)N[C@]3(C(=O)Nc4ccccc43)[C@H]2C(=O)N1Cc1ccccc1` (racemic) [Compound 9, (±)-(3R,3′R,3a′R,6a′S)-3′-((1H-Indol-3-yl)methyl)-5′-benzyl-2′,3′,3a′,6a′-tetrahydro-4′H-spiro[indoline-3,1′-pyrrolo[3,4-c]pyrrole]-2,4′,6′(5′H)-trione] the EC50 [4] was ~10000 nM.
Work on `Cc1ccc2c(c1C)NC(=O)[C@@]21[C@H]2C(=O)N(c3ccccc3)C(=O)[C@H]2[C@H]2CN(C(=O)OC(C)(C)C)CCN21` (racemic) [Compound 23, (±)-tert-Butyl (3R,3a′R,3b′S,9a′S)-6,7-dimethyl-1′,2,3′-trioxo-2′-phenyl-2′,3′,3a′,3b′,4′,6′,7′,9a′-octahydrospiro[indoline-3,9′-pyrrolo[3′,4′:3,4]pyrrolo[1,2-a]pyrazine]-5′(1′H)-carboxylate] yielded an EC50 [4] of 5.7 ± 6 nM.
